Laboratory results as given in ChEMBL document CHEMBL4602651, “Development of selective mono or dual PROTAC degrader probe of CDK isoforms” (Eur J Med Chem, 2020).
Calls of active or inactive are those of the source. The calls are words filed in the database; no cut-off is given here.

Key:
[1] = molecular target: T1, Protein cereblon/Cyclin-dependent kinase 2/Cyclin-dependent kinase 9 (Homo sapiens, UniProt P24941+P50750+Q96SW2); assay: Protac activity at CRBN/CDK2/CDK9 in AR-negative human PC3 cells assessed as induction of CDK2 protein degradation at 1 uM after 12 hrs by Western blot analysis; type: cell-based; details: PC-3
Outline: (§1)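 PC-3 cells (5 × 10^5 per well) treated 12 h at single concentrations (50 nM, 500 nM, 1, 5 or 30 µM). RIPA lysates (50 µg) run on 10% SDS-PAGE and immunoblotted for CDK2, CDK5, CDK9 with β-tubulin loading control, then detected by chemiluminescence. Band intensities quantified densitometrically.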

[2] = molecular target: Protein cereblon/Cyclin-dependent kinase 9 (Homo sapiens) (UniProt P50750+Q96SW2); assay: Protac activity at CRBN/CDK9 in AR-negative human PC3 cells assessed as induction of CDK9 protein degradation at 50 nM after 12 hrs by Western blot analysis; type: cell-based; details: PC-3
Outline: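 PC-3 cells (DMEM/F12 1:1, 10% FBS, 1% pen/strep, 37 °C, 5% CO2) plated at 5 × 10^5 per well, exposed to compound for 12 h. RIPA lysates with protease inhibitors; 50 µg total protein run on 10% SDS-PAGE, transferred to PVDF, blocked in 5% milk/TBS-T. Probed with anti-CDK9 (1/1000), β-tubulin loading control, HRP secondary, chemiluminescence; bands scored as degradation detected or not.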

PC-3 [3] = assay: Antiproliferative activity against AR-negative human PC3 cells assessed as reduction in cell viability after 5 days by CCK8 assay; type: functional, cell-based; details: PC-3, 120 h
Outline: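 Cells seeded at 3 × 10^3 per well for 24 h, then dosed in 10-point, 3-fold serial dilution from 10 µM. CCK-8 added after 5 days, 4 h at 37 °C, absorbance at 450 nm. IC50 averaged from three separate determinations (at least two independent runs, duplicate wells). PC-3 grown in DMEM/F12 (1:1), LO2 in RPMI 1640, both with 10% FBS.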

[4] = molecular target: T1, Protein cereblon/Cyclin-dependent kinase 2/Cyclin-dependent kinase 9; assay: Protac activity at CRBN/CDK2/CDK9 in AR-negative human PC3 cells assessed as induction of CDK2 protein degradation after 24 hrs by Western blot analysis; type: cell-based
Outline: (§2)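 PC-3 cells exposed to a degrader concentration series, then immunoblotted for CDK2 and CDK9 versus β-tubulin. The figure legend gives 24 h exposure. DC50 taken as mean of 2 determinations from densitometry.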

[5] = molecular target: T1, Protein cereblon/Cyclin-dependent kinase 2/Cyclin-dependent kinase 9; assay: Protac activity at CRBN/CDK2/CDK9 in AR-negative human PC3 cells assessed as induction of CDK9 protein degradation after 24 hrs by Western blot analysis; type: cell-based; outline: as §2
[6] = molecular target: T1, Protein cereblon/Cyclin-dependent kinase 2/Cyclin-dependent kinase 9; assay: Protac activity at CRBN/CDK2/CDK9 in AR-negative human PC3 cells assessed as induction of CDK9 protein degradation at 500 nM after 4 hrs by Western blot analysis relative to control; type: cell-based; details: PC-3
Outline: (§3)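 PC-3 cells treated with 500 nM degrader for varying times. Lysates blotted for CDK2, CDK4, CDK6, CDK9, c-Myc and Mcl-1, each at 1/1000 primary antibody, with β-tubulin reference and chemiluminescent detection.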

[7] = molecular target: Protein cereblon/Cyclin-dependent kinase 6 (Homo sapiens) (UniProt Q00534+Q96SW2); assay: Protac activity at CRBN/CDK6 in AR-negative human PC3 cells assessed as induction of CDK4 protein degradation at 500 nM after 24 hrs by Western blot analysis; type: cell-based; details: PC-3; outline: as §3
[8] = molecular target: T1, Protein cereblon/Cyclin-dependent kinase 2/Cyclin-dependent kinase 9; assay: Protac activity at CRBN/CDK2/CDK9 in AR-negative human PC3 cells assessed as reduction in c-Myc protein expression at 500 nM measured after 2 to 24 hrs by Western blot analysis; type: cell-based; details: PC-3; outline: as §3
[9] = molecular target: T1, Protein cereblon/Cyclin-dependent kinase 2/Cyclin-dependent kinase 9; assay: Protac activity at CRBN/CDK2/CDK9 in AR-negative human PC3 cells assessed as CDK2 degradation at 250 nM preincubated with FN-1501 for 2 hrs and measured after 8 hrs by Western blot analysis; type: cell-based; details: PC-3
Outline: (§4)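 PC-3 cells pretreated 2 h with 5 µM DMSO, FN-1501, pomalidomide or MG-132, then exposed to degrader at 250 nM for 8 h. Lysates probed for CDK2 and CDK9, β-tubulin as loading control. 50 µg protein per lane, 10% SDS-PAGE, chemiluminescent detection.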

[10] = molecular target: T1, Protein cereblon/Cyclin-dependent kinase 2/Cyclin-dependent kinase 9; assay: Protac activity at CRBN/CDK2/CDK9 in AR-negative human PC3 cells assessed as CDK2 degradation at 250 nM preincubated with proteasome inhibitor MG132 for 2 hrs and measured after 8 hrs by Western blot analysis; type: cell-based; details: PC-3; outline: as §4
[11] = molecular target: T1, Protein cereblon/Cyclin-dependent kinase 2/Cyclin-dependent kinase 9; assay: Protac activity at CRBN/CDK2/CDK9 in human MCF7 cells assessed as CDK2 degradation at 0.25 to 10 uM after 12 hrs by Westernblot analysis; type: cell-based
Outline: (§5)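 22Rv1, HCT-116 (RPMI 1640, 10% FBS) and MCF-7 cells treated with degrader at indicated concentrations for 12 h. CDK2 and CDK9 blotted with β-tubulin loading control.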

[12] = molecular target: T1, Protein cereblon/Cyclin-dependent kinase 2/Cyclin-dependent kinase 9; assay: Protac activity at CRBN/CDK2/CDK9 in human 22Rv1 cells assessed as CDK2 degradation at 0.25 to 10 uM after 12 hrs by Westernblot analysis; type: cell-based; details: CWR22R; outline: as §5
PC-3 [13] = assay: Induction of cell cycle arrest in human PC3 cells assessed as accumulation at S phase at 250 nM after 48 hrs by propidium iodide staining based flow cytometry (reference value: 17.96%); type: functional
PC-3 [14] = assay: Induction of cell cycle arrest in human PC3 cells assessed as accumulation at S phase at 1 uM after 48 hrs by propidium iodide staining based flow cytometry (reference value: 17.96%); type: functional
PC-3 [15] = assay: Induction of cell cycle arrest in human PC3 cells assessed as accumulation at G0/G1 phase at 3 uM after 48 hrs by propidium iodide staining based flow cytometry (reference value: 59.80%); type: functional
PC-3 [16] = assay: Induction of cell cycle arrest in human PC3 cells assessed as accumulation at S phase at 3 uM after 48 hrs by propidium iodide staining based flow cytometry (reference value: 17.96%); type: functional
PC-3 [17] = assay: Antiproliferative activity against AR-negative human PC3 cells at 2 uM after 24 hrs by CFSE dye based flow cytometry; type: functional, cell-based
Outline: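 PC-3 cells treated 24 h at 2 µM alongside DMSO control. Single-cell suspension labelled with CFSE (final 5 µM) for 15 min at room temperature in the dark, then proliferation read by flow cytometry.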

[18] = molecular target: T1, Protein cereblon/Cyclin-dependent kinase 2/Cyclin-dependent kinase 9; assay: Protac activity at CRBN/CDK2/CDK9 in AR-negative human PC3 cells assessed as induction of CDK2 protein degradation at 500 nM after 4 hrs by Western blot analysis; type: cell-based; details: PC-3; outline: as §3
[19] = molecular target: T1, Protein cereblon/Cyclin-dependent kinase 2/Cyclin-dependent kinase 9; assay: Protac activity at CRBN/CDK2/CDK9 in AR-negative human PC3 cells assessed as reduction in Mcl-1 protein expression at 500 nM measured after 2 to 24 hrs by Western blot analysis; type: cell-based; details: PC-3; outline: as §3
[20] = molecular target: T1, Protein cereblon/Cyclin-dependent kinase 2/Cyclin-dependent kinase 9; assay: Protac activity at CRBN/CDK2/CDK9 in AR-negative human PC3 cells assessed as CDK9 degradation at 250 nM preincubated with proteasome inhibitor MG132 for 2 hrs and measured after 8 hrs by Western blot analysis; type: cell-based; details: PC-3; outline: as §4
[21] = molecular target: T1, Protein cereblon/Cyclin-dependent kinase 2/Cyclin-dependent kinase 9; assay: Protac activity at CRBN/CDK2/CDK9 in human HCT116 cells assessed as CDK9 degradation at 0.25 to 10 uM after 12 hrs by Westernblot analysis; type: cell-based; details: HCT-116; outline: as §5
[22] = molecular target: T1, Protein cereblon/Cyclin-dependent kinase 2/Cyclin-dependent kinase 9; assay: Protac activity at CRBN/CDK2/CDK9 in AR-negative human PC3 cells assessed as induction of CDK9 protein degradation at 1 uM after 12 hrs by Western blot analysis; type: cell-based; details: PC-3; outline: as §1

Sequence of Protein cereblon/Cyclin-dependent kinase 6 (Homo sapiens) (Q00534 whole entry, looked up): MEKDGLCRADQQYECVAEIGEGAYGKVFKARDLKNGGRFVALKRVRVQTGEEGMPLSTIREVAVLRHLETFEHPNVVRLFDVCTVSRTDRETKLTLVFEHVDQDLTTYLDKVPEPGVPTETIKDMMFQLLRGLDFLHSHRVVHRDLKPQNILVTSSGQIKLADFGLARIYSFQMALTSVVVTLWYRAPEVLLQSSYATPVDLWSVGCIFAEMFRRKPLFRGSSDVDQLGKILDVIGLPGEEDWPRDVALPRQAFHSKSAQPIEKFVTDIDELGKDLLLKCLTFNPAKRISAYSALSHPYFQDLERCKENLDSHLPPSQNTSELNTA
Sequence of Protein cereblon/Cyclin-dependent kinase 6 (Homo sapiens) (Q96SW2 whole entry, looked up): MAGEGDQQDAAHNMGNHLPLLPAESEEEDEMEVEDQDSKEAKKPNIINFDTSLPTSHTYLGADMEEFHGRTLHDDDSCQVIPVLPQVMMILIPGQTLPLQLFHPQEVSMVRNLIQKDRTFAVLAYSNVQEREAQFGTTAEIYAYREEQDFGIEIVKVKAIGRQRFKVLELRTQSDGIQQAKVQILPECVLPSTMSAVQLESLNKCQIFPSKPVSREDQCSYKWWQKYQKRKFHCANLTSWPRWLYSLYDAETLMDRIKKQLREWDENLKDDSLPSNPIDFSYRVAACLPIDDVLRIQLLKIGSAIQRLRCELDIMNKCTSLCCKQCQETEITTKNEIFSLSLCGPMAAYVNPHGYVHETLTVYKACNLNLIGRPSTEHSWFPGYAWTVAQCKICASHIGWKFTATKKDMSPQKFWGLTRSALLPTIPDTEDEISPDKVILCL
Sequence of Protein cereblon/Cyclin-dependent kinase 9 (Homo sapiens) (P50750 whole entry, looked up): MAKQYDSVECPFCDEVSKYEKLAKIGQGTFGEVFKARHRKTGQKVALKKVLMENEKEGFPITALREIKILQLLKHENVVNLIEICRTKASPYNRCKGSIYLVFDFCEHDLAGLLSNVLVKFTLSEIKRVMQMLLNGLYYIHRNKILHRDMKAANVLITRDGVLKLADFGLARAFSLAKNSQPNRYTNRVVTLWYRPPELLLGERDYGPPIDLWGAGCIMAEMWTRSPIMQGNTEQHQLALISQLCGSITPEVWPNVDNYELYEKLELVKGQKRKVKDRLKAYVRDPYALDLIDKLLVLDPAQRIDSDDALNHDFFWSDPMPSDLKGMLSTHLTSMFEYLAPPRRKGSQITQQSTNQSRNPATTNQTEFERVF
Sequence of Protein cereblon/Cyclin-dependent kinase 9 (Homo sapiens) (Q96SW2 whole entry, looked up): as the sequence (Q96SW2 whole entry, looked up) above

Activity [1]: Active
Activity [2]: Active
IC50 (PC-3 [3]): 120 nM
Activity ([4]; PC-3): Dose-dependent effect
DC50 ([4]; pc-3): 62 nM
Activity ([5]; PC-3): Dose-dependent effect
DC50 ([5]; pc-3): 33 nM
Activity [6]: > 80%
Activity [7]: inactive
Activity [8]: Active
Activity [9]: inactive
Activity [10]: inactive
Activity [11]: Active
Activity [12]: Active
Activity [18]: Active
Activity [19]: Active
Activity [20]: inactive
Activity [21]: Active
Activity [22]: Active
SMILES: O=C(CCC(=O)N1CCN(Cc2ccc(NC(=O)c3n[nH]cc3Nc3ncnc4[nH]ccc34)cc2)CC1)NCCNc1cccc2c1C(=O)N(C1CCC(=O)NC1=O)C2=O (centres undefined)
Activity (PC-3 [13]): 27.72%
Activity (PC-3 [14]): 9.23%
Activity (PC-3 [15]): 52.76%
Activity (PC-3 [16]): 11.24%
Activity (PC-3 [17]): Active
